Calls of active or inactive are those of the source. No cut-off for these calls is given here.
Assays:
[1] = Toxicity in Balb/c mouse xenografted with human HCT-116 cells assessed as reduction in body weight at 25 to 100 mg/kg, ip administered for 21 days and measured on day 21; assay type: organism-based; conditions: in vivo, 504 h, dose 25-100 mg/kg, time 21 day
Procedure, shortened: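 BALB/c nude mice bearing HCT116 xenografts were dosed once daily by intraperitoneal injection at 25, 50 or 100 mg/kg for 21 days, starting when tumours reached 100-300 mm³. Body weight was tracked over the dosing period and compared with the blank group.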

A-375 [2] = assay: Induction of ROS accumulation in human A-375 cells at 1 uM incubated for 24 hrs by DCFH-DA staining based confocal microscopic analysis; assay type: functional, cell-based
Procedure, shortened: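 A375 cells treated at 1 µM or with DMSO blank for 24 h. Intracellular ROS detected with the fluorescent dye DCFH-DA.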

NCI-H460 [3] = assay: Induction of apoptosis in human NCI-H460 cells assessed as early apoptotic cells at 2 uM incubated for 48 hrs by annexin V-FITC and PI staining based flow cytometry (reference value: 2.88 %); assay type: functional
[4] = Half life in ICR mouse at 4 mg/kg, iv measured upto 24 hrs by LC-MS/MS analysis; assay type: ADME, organism-based; conditions: in vivo
Procedure, shortened: (§1)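 Male ICR mice (N=9). Single dose, either 4 mg/kg intravenous or 20 mg/kg intraperitoneal. Parameters derived: T1/2, Tmax, Cmax, AUC0-t, MRT0-t and CL, with F for the intraperitoneal arm.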

HCT-116 [5] = assay: Induction of apoptosis in human HCT-116 cells assessed as viable cells at 1 uM incubated for 48 hrs by annexin V-FITC and PI staining based flow cytometry (reference value: 93.9 %); assay type: functional; conditions: read-out: Activity
NCI-H460 [6] = assay: Antiproliferative activity against human NCI-H460 cells assessed as reduction in cell growth incubated for 72 hrs by CCK-8 assay; assay type: functional, cell-based; conditions: NCI-H460, 72 h
Procedure, shortened: (§2)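 IC50 by CCK-8 assay across five solid-tumour lines (HCT116, HepG2, H460, HeLa, A375). Run only for compounds chosen after the single-concentration screen, with CS055 and roscovitine as references.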

HeLa [7] = assay: Induction of apoptosis in human HeLa cells assessed as viable cells at 0.5 uM incubated for 48 hrs by annexin V-FITC and PI staining based flow cytometry (reference value: 98.5 %); assay type: functional; conditions: read-out: Activity
NCI-H460 [8] = assay: Antimigratory activity against human NCI-H460 cells assessed as inhibition of migration at 0.5 uM incubated for 48 hrs by microscopic based wound healing test; assay type: functional, cell-based
Procedure, shortened: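 Scratch (wound-healing) migration assay in A375 and H460 cells seeded in 12-well plates. Cells exposed to compound, CS055, roscovitine or DMSO blank for 48 h. At least two independent experiments.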

HepG2 [9] = assay: Cytotoxicity against human HepG2 cells assessed as effect on cell morphology at 0.5 to 8 micromol incubated for 48 hrs by microscopic analysis; assay type: functional, cell-based; conditions: dose 0.5-8 µmol
Procedure, shortened: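 Five cancer cell lines treated with compound or DMSO (0.1 %) for 48 h. Morphology inspected by light microscopy at 10× objective.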

HCT-116 [10] = assay: Antiproliferative activity against human HCT-116 cells assessed as reduction in cell growth incubated for 72 hrs by CCK-8 assay; assay type: functional, cell-based; conditions: HCT-116, 72 h; procedure, shortened: as §2
HeLa [11] = assay: Induction of apoptosis in human HeLa cells assessed as viable cells at 1 uM incubated for 48 hrs by annexin V-FITC and PI staining based flow cytometry (reference value: 98.5 %); assay type: functional; conditions: read-out: Activity
NCI-H460 [12] = assay: Induction of apoptosis in human H460 cells assessed as apoptosis rate at 2 uM incubated for 48 hrs by annexin V-FITC and PI staining based flow cytometry relative to control; assay type: functional
NCI-H460 [13] = assay: Induction of apoptosis in human NCI-H460 cells assessed as late apoptotic cells at 2 uM incubated for 48 hrs by annexin V-FITC and PI staining based flow cytometry (reference value: 6.11 %); assay type: functional
HCT-116 [14] = assay: Antiproliferative activity against human HCT-116 cells assessed as reduction in cell growth at 2 uM incubated for 72 hrs by CCK-8 assay relative to control; assay type: functional
HCT-116 [15] = assay: Induction of apoptosis in human HCT-116 cells assessed as apoptosis rate at 2 uM incubated for 48 hrs by annexin V-FITC and PI staining based flow cytometry relative to control; assay type: functional
A-375 [16] = assay: Induction of apoptosis in human A-375 cells assessed as viable cells at 0.5 uM incubated for 48 hrs by annexin V-FITC and PI staining based flow cytometry (reference value: 96.3 %); assay type: functional; conditions: read-out: Activity
HCT-116 [17] = assay: Induction of apoptosis in human HCT-116 cells assessed as late apoptotic cells at 0.5 uM incubated for 48 hrs by annexin V-FITC and PI staining based flow cytometry (reference value: 1.88 %); assay type: functional
[18] = AUC (0 to t) in ICR mouse at 4 mg/kg, iv measured upto 24 hrs by LC-MS/MS analysis; assay type: ADME, organism-based; set-up: route intravenous, dose 4 mg/kg, time <=24; conditions: in vivo; procedure, shortened: as §1
HeLa [19] = assay: Induction of apoptosis in human HeLa cells assessed as necrotic cells at 1 uM incubated for 48 hrs by annexin V-FITC and PI staining based flow cytometry (reference value: 0.124 %); assay type: functional
HeLa [20] = assay: Induction of apoptosis in human HeLa cells assessed as early apoptotic cells at 0.5 uM incubated for 48 hrs by annexin V-FITC and PI staining based flow cytometry (reference value: 0.528 %); assay type: functional
Histone deacetylase 2 = Histone deacetylase 2 (Homo sapiens, UniProt Q92769); assay: Potency index, ratio of IC50 of CS055 to IC50 of compound for inhibition of recombinant human HDAC2 using FLUOR-DE-LYS-Green as substrate incubated for 10 mins followed by substrate addition and measured after 30 mins by fluorescence based assay
A-375 [21] = assay: Induction of cell cycle arrest in human A-375 cells assessed as reduction in G0/G1 phase at 0.5 to 2 uM incubated for 24 hrs by PI staining based flow cytometry; assay type: functional; conditions: dose 0.5-2 µM
Procedure, shortened: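 Treatment at 2, 1 and 0.5 μM for 24 h, alongside CS055 and roscovitine, against a DMSO (0.1 %) blank. Cells then stained with propidium iodide and analyzed by flow cytometry.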

A-375 [22] = assay: Induction of apoptosis in human A-375 cells assessed as necrotic cells at 2 uM incubated for 48 hrs by annexin V-FITC and PI staining based flow cytometry (reference value: 0.139 %); assay type: functional
A-375 [23] = assay: Induction of apoptosis in human A-375 cells assessed as early apoptotic cells at 2 uM incubated for 48 hrs by annexin V-FITC and PI staining based flow cytometry (reference value: 1.34 %); assay type: functional
HeLa [24] = assay: Induction of apoptosis in human HeLa cells assessed as early apoptotic cells at 1 uM incubated for 48 hrs by annexin V-FITC and PI staining based flow cytometry (reference value: 0.528 %); assay type: functional
HeLa [25] = assay: Induction of apoptosis in human HeLa cells assessed as viable cells at 2 uM incubated for 48 hrs by annexin V-FITC and PI staining based flow cytometry (reference value: 98.5 %); assay type: functional; conditions: read-out: Activity
NCI-H460 [26] = assay: Induction of apoptosis in human NCI-H460 cells assessed as late apoptotic cells at 0.5 uM incubated for 48 hrs by annexin V-FITC and PI staining based flow cytometry (reference value: 6.11 %); assay type: functional
HepG2 [27] = assay: Antiproliferative activity against human HepG2 cells assessed as reduction in cell growth at 2 uM incubated for 72 hrs by CCK-8 assay relative to control; assay type: functional

Histone deacetylase 2, sequence (Q92769 whole entry): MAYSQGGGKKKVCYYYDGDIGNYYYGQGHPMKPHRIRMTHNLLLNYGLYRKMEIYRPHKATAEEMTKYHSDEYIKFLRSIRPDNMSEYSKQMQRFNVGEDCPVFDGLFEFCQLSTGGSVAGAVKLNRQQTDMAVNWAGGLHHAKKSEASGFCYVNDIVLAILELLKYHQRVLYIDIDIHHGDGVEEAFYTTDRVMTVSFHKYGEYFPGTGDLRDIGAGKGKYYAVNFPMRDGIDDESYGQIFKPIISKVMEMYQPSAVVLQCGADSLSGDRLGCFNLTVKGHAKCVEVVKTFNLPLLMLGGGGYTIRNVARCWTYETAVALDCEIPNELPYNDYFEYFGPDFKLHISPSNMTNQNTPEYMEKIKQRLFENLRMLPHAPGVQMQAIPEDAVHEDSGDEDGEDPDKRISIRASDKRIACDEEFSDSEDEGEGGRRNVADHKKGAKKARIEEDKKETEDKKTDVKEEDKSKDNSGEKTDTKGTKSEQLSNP

Cc1ccc(Nc2nc(Cl)nc3c2ncn3Cc2ccc(C(=O)Nc3ccccc3N)cc2)cc1
Activity [1]: Non-Toxic | Activity (A-375 [2]): Active | Activity (NCI-H460 [3]): 12% | half-life [4]: 1.48 h | viability at 1 µM (HCT-116 [5]): 13.3% | IC50 (NCI-H460 [6]): 1590 nM | viability at 0.5 µM (HeLa [7]): 89.9% | inhibition (NCI-H460 [8]): Active | Activity (HepG2 [9]): Active | IC50 (HCT-116 [10]): 580 nM | viability at 1 µM (HeLa [11]): 85.2% | Activity (NCI-H460 [12]): 59.1% | Activity (NCI-H460 [13]): 47.1% | inhibition at 2 µM (HCT-116 [14]): 76.3% | Activity (HCT-116 [15]): 89.6% | viability at 0.5 µM (A-375 [16]): 16.4% | Activity (HCT-116 [17]): 16.6% | AUC(0-t) at 24 h [18]: 2850 ng·h/mL | Activity (HeLa [19]): 0.363% | Activity (HeLa [20]): 4.36% | Ratio IC50 (Histone deacetylase 2): 2 | Activity (A-375 [21]): Active | Activity (A-375 [22]): 0.453% | Activity (A-375 [23]): 7.19% | Activity (HeLa [24]): 5.85% | viability at 2 µM (HeLa [25]): 77.4% | Activity (NCI-H460 [26]): 4.31% | inhibition at 2 µM (HepG2 [27]): 76.2%

Reference: ChEMBL document CHEMBL4765302, “Design, synthesis and biological evaluation of novel histone deacetylase1/2 (HDAC1/2) and cyclin-dependent Kinase2 (CDK2) dual inhibitors against malignant cancer” (Eur J Med Chem, 2020)
